Test results reported in ChEMBL document CHEMBL1123430, “Potential tumor- or organ-imaging agents. 26. Polyiodinated 2-substituted triacylglycerols as hepatographic agents” (J Med Chem, 1986).

What was measured:
Rattus norvegicus [1] = assay: Distribution of radioactivity of radiolabeled compound in kidney of female rats 30 minutes after intravenous administration; format: ADME, organism-based; conditions: in vivo, 0.5 h
Rattus norvegicus [2] = assay: Polyacrylamide Gel Electrophoresis (PAGE) analysis of rat plasma 5 minutes after intravenous administration of radiolabeled compound in stacking gel; format: functional, organism-based
How it was run: (§1)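 ¹²⁵I-labeled compound, radioiodinated by exchange in a pivalic acid melt, solubilized in normal saline with Tween 20 and given iv to adult female Sprague–Dawley rats (200–250 g), 5–30 μCi/animal, 3–4 rats per time point. Plasma was run on polyacrylamide gels. Gels were sectioned and gamma counted. Radioactivity per band (stacking gel, LDL, HDL, albumin, below albumin) is given as % of total applied; mean ± SEM, n = 3-5.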

Rattus norvegicus [3] = assay: Distribution of radioactivity of radiolabeled compound in lung of female rats 5 minutes after intravenous administration; format: ADME, organism-based; conditions: in vivo
Rattus norvegicus [4] = assay: Distribution of radioactivity of radiolabeled compound in kidney of female rats 5 minutes after intravenous administration; format: ADME, organism-based; conditions: in vivo
Rattus norvegicus [5] = assay: Distribution of radioactivity of radiolabeled compound in heart of female rats 30 minutes after intravenous administration; format: ADME, organism-based; conditions: in vivo, 0.5 h
Rattus norvegicus [6] = assay: Distribution of radioactivity of radiolabeled compound in lung of female rats 30 minutes after intravenous administration; format: ADME, organism-based; conditions: in vivo, 0.5 h
Rattus norvegicus [7] = assay: Polyacrylamide Gel Electrophoresis (PAGE) analysis of rat plasma 5 minutes after intravenous administration of radiolabeled compound (below albumin ); format: functional, organism-based; how it was run: as §1
Rattus norvegicus [8] = assay: Polyacrylamide Gel Electrophoresis (PAGE) analysis of rat plasma 5 min after intravenous administration of radiolabeled compound concentration of albumin; format: functional, organism-based
How it was run: (§2)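 Gels were sectioned and counted in a γ counter. Radioactivity in each band (stacking gel, LDL, HDL, albumin, below albumin) is expressed as a percentage of the total radioactivity applied to the gel, ± SEM, n = 3-5.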

Rattus norvegicus [9] = assay: Polyacrylamide Gel Electrophoresis (PAGE) analysis of rat plasma 5 minutes after intravenous administration of radiolabeled compound in low-density lipoprotein; format: functional, organism-based; how it was run: as §1
Rattus norvegicus [10] = assay: Distribution of radioactivity of radiolabeled compound in blood of female rats 30 minutes after intravenous administration; format: ADME, organism-based; conditions: in vivo, 0.5 h
Rattus norvegicus [11] = assay: Polyacrylamide Gel Electrophoresis (PAGE) analysis of rat plasma 30 min after intravenous administration of radiolabeled compound in albumin; format: functional, organism-based; how it was run: as §2
Rattus norvegicus [12] = assay: Distribution of radioactivity of radiolabeled compound in blood of female rats 5 minutes after intravenous administration; format: ADME, organism-based; conditions: in vivo
Rattus norvegicus [13] = assay: Distribution of radioactivity of radiolabeled compound in liver of female rats 5 minutes after intravenous administration; format: ADME, organism-based; conditions: in vivo
Rattus norvegicus [14] = assay: Polyacrylamide Gel Electrophoresis (PAGE) analysis of rat plasma 30 min after intravenous administration of radiolabeled compound at in high density; format: functional, organism-based; how it was run: as §2
Rattus norvegicus [15] = assay: Polyacrylamide Gel Electrophoresis (PAGE) analysis of rat plasma 5 minutes after intravenous administration of radiolabeled compound at in high density lipoprotein; format: functional, organism-based; how it was run: as §1
Rattus norvegicus [16] = assay: Distribution of radioactivity of radiolabeled compound in heart of female rats 5 minutes after intravenous administration; format: ADME, organism-based; conditions: in vivo
Rattus norvegicus [17] = assay: Polyacrylamide Gel Electrophoresis (PAGE) analysis of rat plasma 5 minutes after intravenous administration of radiolabeled in stacking gel; format: functional, organism-based; how it was run: as §1
Rattus norvegicus [18] = assay: Polyacrylamide Gel Electrophoresis (PAGE) analysis of rat plasma 30 min after intravenous administration of radiolabeled compound ( below albumin); format: functional, organism-based; how it was run: as §2
Rattus norvegicus [19] = assay: Polyacrylamide Gel Electrophoresis (PAGE) analysis of rat plasma 30 min after intravenous administration of radiolabeled compound in low density lipoprotein; format: functional, organism-based; how it was run: as §2
Rattus norvegicus [20] = assay: Distribution of radioactivity of radiolabeled compound in liver of female rats 30 minutes after intravenous administration; format: ADME, organism-based; conditions: in vivo, 0.5 h
Rattus norvegicus [21] = assay: Polyacrylamide Gel Electrophoresis (PAGE) analysis of rat plasma 30 minutes after intravenous administration of radiolabeled in stacking gel; format: functional, organism-based; how it was run: as §2
Rattus norvegicus [22] = assay: Polyacrylamide Gel Electrophoresis (PAGE) analysis of rat plasma after intravenous administration of radiolabeled compound in high density lipoprotein; format: functional, organism-based; how it was run: as §1
Rattus norvegicus [23] = assay: Polyacrylamide Gel Electrophoresis (PAGE) analysis of rat plasma 5 minutes after intravenous administration of radiolabeled compound in high density lipoprotein; format: functional, organism-based; how it was run: as §1
Rattus norvegicus [24] = assay: Polyacrylamide Gel Electrophoresis (PAGE) analysis of rat plasma after intravenous administration of radiolabeled compound at concentration of low-density lipoprotein; format: functional, organism-based; how it was run: as §1
Rattus norvegicus [25] = assay: Polyacrylamide Gel Electrophoresis (PAGE) analysis of rat plasma 30 min after intravenous administration of radiolabeled compound ( below albumin ); format: functional, organism-based; how it was run: as §2
Rattus norvegicus [26] = assay: Polyacrylamide Gel Electrophoresis (PAGE) analysis of rat plasma 5 min after intravenous administration of radiolabeled compound in albumin; format: functional, organism-based; how it was run: as §2
Rattus norvegicus [27] = assay: Polyacrylamide Gel Electrophoresis (PAGE) analysis of rat plasma after intravenous administration of radiolabeled compound concentration of stacking gel; format: functional, organism-based; how it was run: as §1
Rattus norvegicus [28] = assay: Polyacrylamide Gel Electrophoresis (PAGE) analysis of rat plasma 5 minutes after intravenous administration of radiolabeled compound in albumin; format: functional, organism-based; how it was run: as §1

For `Nc1c(I)cc(I)c(CC(=O)O)c1I`, the Dose (Rattus norvegicus [1]) was 5.82%, the Concentration (Rattus norvegicus [2]) was 1.7% and the Dose (Rattus norvegicus [3]) was 1.49%. The Dose (Rattus norvegicus [4]) was 4.62%, the Dose (Rattus norvegicus [5]) was 0.72% and the Dose (Rattus norvegicus [6]) was 1.07%. For the same compound, the Concentration (Rattus norvegicus [7]) was 5.5, the Concentration (Rattus norvegicus [8]) was 76 and the Concentration (Rattus norvegicus [9]) was 1%. For the same compound, the Dose (Rattus norvegicus [10]) was 2.41%, the Concentration (Rattus norvegicus [11]) was 83.6 and the Dose (Rattus norvegicus [12]) was 5.44%. For the same compound, the Dose (Rattus norvegicus [13]) was 0.87%, the Concentration (Rattus norvegicus [14]) was 7.3% and the Concentration (Rattus norvegicus [15]) was 15.8%. It also gave a Dose (Rattus norvegicus [16]) of 1.09%, a Concentration (Rattus norvegicus [17]) of 1.7% and a Concentration (Rattus norvegicus [18]) of 7. For the same compound, the Concentration (Rattus norvegicus [19]) was 0.4 and the Dose (Rattus norvegicus [20]) was 0.5%.
In the case of `Nc1c(I)cc(I)c(CCC(=O)O)c1I`, the Dose (Rattus norvegicus [1]) is reported as 1.54%, the Concentration (Rattus norvegicus [2]) is reported as 4.6% and the Dose (Rattus norvegicus [3]) is reported as 1.02%. For the same compound, the Dose (Rattus norvegicus [4]) was 2.44%, the Dose (Rattus norvegicus [5]) was 4.14% and the Dose (Rattus norvegicus [6]) was 0.45%. For the same compound, the Concentration (Rattus norvegicus [7]) was 4.1, the Concentration (Rattus norvegicus [8]) was 83.6 and the Concentration (Rattus norvegicus [9]) was 2.4%. For the same compound, the Dose (Rattus norvegicus [10]) was 1.15%, the Concentration (Rattus norvegicus [11]) was 51.5 and the Dose (Rattus norvegicus [12]) was 2.52%. For the same compound, the Dose (Rattus norvegicus [13]) was 1.08%, the Concentration (Rattus norvegicus [14]) was 13.3% and the Concentration (Rattus norvegicus [15]) was 5.3%. The Dose (Rattus norvegicus [16]) was 4%, the Concentration (Rattus norvegicus [21]) was 11 and the Concentration (Rattus norvegicus [18]) was 10.8. For the same compound, the Concentration (Rattus norvegicus [19]) was 6.9 and the Dose (Rattus norvegicus [20]) was 0.77%.
`CCC(Cc1c(I)cc(I)c(N)c1I)C(=O)O` (stereo not given) [IOPANOIC ACID] was tested, and the Concentration (Rattus norvegicus [22]) was 8.7%, the Dose (Rattus norvegicus [1]) was 0.52% and the Concentration (Rattus norvegicus [2]) was 0.6%. It also gave a Concentration (Rattus norvegicus [23]) of 19.8, a Dose (Rattus norvegicus [3]) of 0.81% and a Dose (Rattus norvegicus [4]) of 0.71%. It also gave a Concentration (Rattus norvegicus [24]) of 2.2, a Dose (Rattus norvegicus [5]) of 0.46% and a Dose (Rattus norvegicus [6]) of 0.61%. It also gave a Concentration (Rattus norvegicus [25]) of 6.7%, a Concentration (Rattus norvegicus [26]) of 77.5 and a Concentration (Rattus norvegicus [27]) of 3.9. For the same compound, the Concentration (Rattus norvegicus [9]) was 0.5%, the Dose (Rattus norvegicus [10]) was 1.21% and the Concentration (Rattus norvegicus [11]) was 78.4. The Dose (Rattus norvegicus [12]) was 2.19%, the Dose (Rattus norvegicus [13]) was 1.64% and the Dose (Rattus norvegicus [16]) was 0.74%. It also gave a Concentration (Rattus norvegicus [28]) of 77.5 and a Dose (Rattus norvegicus [20]) of 1.46%.
